Screening results: PubChem BioAssay, several laboratories
In the library only some 5% were active in any assay of this set; here they are far more common.
Mdm2-MdmX inh: disrupts the human Mdm2-MdmX interaction; O15151+Q00987; SaOS-2 split-luciferase Mdm2/MdmX complementation, luminescence; inhibition, % at 8 µM; 330,000 compounds, 3% hits;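 active = inhibition of at least 50% at 8 µM in the primary screen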
Target sequence (O15151 whole entry, looked up): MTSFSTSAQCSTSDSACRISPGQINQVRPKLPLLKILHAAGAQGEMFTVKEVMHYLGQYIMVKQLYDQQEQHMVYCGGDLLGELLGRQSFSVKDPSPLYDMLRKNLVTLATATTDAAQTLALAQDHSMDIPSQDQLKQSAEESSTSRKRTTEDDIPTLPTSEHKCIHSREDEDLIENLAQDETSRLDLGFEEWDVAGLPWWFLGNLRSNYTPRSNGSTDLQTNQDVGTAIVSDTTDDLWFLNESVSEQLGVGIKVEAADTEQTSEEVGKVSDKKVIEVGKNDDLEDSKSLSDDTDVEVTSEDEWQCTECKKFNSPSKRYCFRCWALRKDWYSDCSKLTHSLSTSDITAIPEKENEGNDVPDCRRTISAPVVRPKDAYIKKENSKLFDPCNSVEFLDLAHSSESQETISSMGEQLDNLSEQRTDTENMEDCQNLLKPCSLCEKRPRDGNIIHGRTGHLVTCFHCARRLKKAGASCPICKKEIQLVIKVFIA
Target sequence (Q00987 whole entry, looked up): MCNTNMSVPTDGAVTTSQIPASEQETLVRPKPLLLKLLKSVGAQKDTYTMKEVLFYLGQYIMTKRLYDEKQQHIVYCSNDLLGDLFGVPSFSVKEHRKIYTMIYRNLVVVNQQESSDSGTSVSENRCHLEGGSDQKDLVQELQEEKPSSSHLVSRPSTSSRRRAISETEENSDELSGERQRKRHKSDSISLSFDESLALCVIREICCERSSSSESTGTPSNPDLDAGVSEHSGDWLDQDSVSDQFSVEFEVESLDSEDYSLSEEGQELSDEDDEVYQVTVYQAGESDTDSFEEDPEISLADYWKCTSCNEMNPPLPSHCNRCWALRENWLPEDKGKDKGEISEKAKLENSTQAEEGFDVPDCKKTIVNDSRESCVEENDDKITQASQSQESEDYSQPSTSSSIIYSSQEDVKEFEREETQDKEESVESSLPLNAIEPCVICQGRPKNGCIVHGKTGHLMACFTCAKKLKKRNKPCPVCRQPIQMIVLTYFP
Beta apoptosis: blocks beta cell apoptosis | AID 435005 | INS-1E cytokine-induced death, ATP luminescence, 48 h; percent of positive-control rescue, neutral wells zero | protection from apoptosis, % (concentration not given with the values) | 300,000 compounds, 0.8% hits;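 active = Every replicate reaches about 75%, or at least half do and their mean reaches it too, limit read from the data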;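 also: 0% = cytokine-treated negative control wells and 100% = positive control rescue; higher means more ATP so stronger rescue from cytokine killing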
XBP1 UPR activ: adaptive UPR (XBP1) activation; 330,000 compounds, 0.33% hits; CHO-XBP1 luciferase reporter, IRE1-XBP1 UPR activation, luminescence; percent of tunicamycin response, DMSO as zero; activation, % at 20 µM;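 active = versus positive control, 20 µM dose yields 30% or more activation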;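 also: 100% = tunicamycin at 10 µg/mL and 0% = DMSO only wells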
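assay system = CHO-XBP1 luciferase reporter cells | amount = 1000 cells/well | buffer or medium = F12 plus 10% FBS | compound dosing = single point, 20 µM final compound, 1% DMSO | incubation = 16-18 h cell attachment at 37 °C, then 6 h compound exposure | detection = Steady-Glo luminescence read | controls = tunicamycin 10 µg/mL and vehicle-only wells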
CHOP UPR activ: activators of apoptotic arm of unfolded protein response (CHOP); activation, % at 10 µM; 330,000 compounds, 0.34% hits; CHO-CHOP luciferase reporter, UPR activation, luminescence; percent of tunicamycin response over DMSO baseline; AID 449763;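 active = at 10 µM dose, activation of 40% or more, normalized to positive control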;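 also: 100% = tunicamycin at 10 µg/mL and 0% = DMSO alone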
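Material: CHO-CHOP cells, stable luciferase reporter of PERK-eIF2a-CHOP signalling; quantity: 500 reporter cells seeded per well; buffer or medium: F12 medium containing 10% fetal bovine serum; compound: one dose, 10 µM in 0.5% DMSO; incubation: 6 h compound treatment, 37 °C; measured by: Steady-Glo luciferase luminescence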
CSC inhib: cancer stem cell inhibition; inhibition, % at 7.5 µM; cancer stem cell-like cells viability, luminescence; 300,000 compounds, 1.1% hits; in the data active = inhibition above about 75%; tested in HMLE shEcad cells
T cruzi inh: T. cruzi replication inhibition | T. cruzi beta-gal in NIH3T3, luminescence, 90 h | inhibition, % (concentration not given with the values) | 300,000 compounds, 1.4% hits;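 active = mean inhibition across valid replicates above about 55%, limit read from the data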;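 also: signal also drops with host cell toxicity which is not excluded here; 0% = plate median of DMSO wells and 100% = zero luminescence signal; higher percent means less beta-gal luminescence so fewer parasites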
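Test system: β-gal T. cruzi (Tulahuen C4) inside NIH/3T3 cells / Quantity: 5,000 cells/well / Measured by: luminescence from GalScreen with 0.05% NP40, read after 60 min / Medium: DMEM plus 2% FBS / Measure: parasite load inhibition, % / Reagent: Tulahuen C4 trypomastigotes, 5000/well / Schedule: co-culture of at least 90 h after 3 h attachment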
The depositor's hits bear a star; . = no result given.

SMILES	Mdm2-MdmX inh	Beta apoptosis	XBP1 UPR activ	CHOP UPR activ	CSC inhib	T cruzi inh
NC(=S)N/N=C/c1ccccc1OCCSc1ccc(Cl)cc1	39.2	29.0	12.4	7.9	-3.9	56.6*
CC(=O)Nc1ccc(S(=O)(=O)NC2=C(N3CCN(c4ccc(F)cc4)CC3)C(=O)c3ccccc3C2=O)cc1	45.2	84.7*	2.4	8.5	39.5	-22.9
Cc1ccc(S(=O)(=O)N(C(=N)N)c2nc(N(C)C)nc(N(C)C)n2)cc1	12.2	-3.5	-3.6	2.8	-18.3	55.0*
O=C(CN1C(=O)NC2(CCCCCC2)C1=O)Nc1ccccc1[N+](=O)[O-]	5.5	-2.1	-0.5	0.2	4.8	.
CCNc1nc(N)nc(Oc2ccc(OCCOc3ccc(Cl)cc3Cl)nn2)n1	0.8	4.4	5.1	2.6	20.9	66.1*
COc1ccc(NC(=O)CN(C)C(=O)/C=C/c2cn(-c3ccccc3)nc2-c2ccc(C)cc2)cc1	20.4	6.7	0.5	0.6	11.2	71.7*
O=C(NCc1ccco1)c1ccc([N+](=O)[O-])o1	5.8	-2.9	3.6	1.5	0.7	73.0*
CCCCNC(=S)NNC(=O)C1=NN(c2cc(C)ccc2C)C(=O)CC1	-8.3	-0.4	-3.0	1.1	2.3	2.4
O=C(NCC1CCCO1)C(Cc1ccccc1)N1C(=O)C2C3C=CC(C4CC34)C2C1=O (centres undefined)	-29.0	-9.7	-3.2	-0.9	-3.8	-0.3
COc1ccc(/C=C/c2nc3ccccc3n2Cc2ccccc2OC)cc1	-39.5	22.4	3.2	4.8	43.4	55.5*
Cc1cccc(N/C=C(\[N+](=O)[O-])S(=O)(=O)c2ccccc2)c1C	-13.4	-3.9	4.8	-0.8	-7.9	81.9*
O=C(CNC(=O)c1ccc(Br)cc1)NCc1cccnc1	-3.9	-2.8	-0.5	0.6	-15.3	-19.7
O=C(Nc1cccc([N+](=O)[O-])c1)Nc1ccc2c(c1)OCCO2	-130.1	5.1	7.5	6.6	-6.3	16.0
CN1CCN(Cc2nc3c(c(=O)[nH]c(=O)n3C)n2Cc2c(F)cccc2Cl)CC1	36.2	-14.1	5.5	-1.1	-12.8	-5.2
C/C(Cn1nnc([N+](=O)[O-])n1)=N\NC(=O)c1ccccc1Cl	19.7	79.5*	1.9	-0.6	17.0	56.3*
COc1ccc(Cl)cc1C(=O)C1CCCN(Cc2cnc(N3CCOCC3)s2)C1 (centres undefined)	-4.4	.	-1.7	-1.1	-7.2	71.6*
O=C(CSc1ccc(-c2ccccn2)nn1)N1CCCc2ccccc21	18.3	-6.4	-0.3	-1.3	-2.8	5.4
CC(C)(C)S(=O)(=O)c1cnc(-c2ccc(Cl)cc2)nc1N	3.0	6.7	1.9	6.7	-6.0	-6.1
O=C(CCCn1cnc([N+](=O)[O-])n1)Nc1ccc(F)c(Cl)c1	-4.0	-5.4	-0.3	-0.5	-3.4	60.3*
Cc1ccc(C)c(-c2csc(NC(=O)c3cnccn3)n2)c1	25.5	3.2	-2.2	-1.2	14.2	92.5*
CCc1c(C)c(C#N)c2nc3ccccc3n2c1NCCN(C)C	-7.4	9.5	-2.0	0.6	-1.2	67.8*
O=C(N=Nc1c(O)[nH]c2ccc(Br)cc12)c1cc(-c2cccs2)nc2ccccc12	.	.	.	.	.	56.4*
CCOc1cccc(-c2c(C(=O)N/N=C/c3ccsc3)nnn2-c2nonc2N)c1	11.3	.	-0.9	-1.1	-26.1	-16.7
Cc1ccc2c(NC(=O)c3ccco3)cccc2n1	-1.5	4.1	-2.7	0.5	-17.5	-2.1
O=S(=O)(c1ccc(SCc2cccc(Cl)c2)nc1)N1CCCC1	0.4	-1.6	-0.4	0.6	18.1	.
